Laboratory results reported in ChEMBL document CHEMBL2010694, “Indolyl and dihydroindolyl N-glycinamides as potent and in vivo active NPY5 antagonists” (Bioorg Med Chem Lett, 2012).
The source made the active and inactive calls. The calls are words filed in the database; no cut-off is given here.

Tests used:
[1] = test system: Liver microsomes; experiment: Intrinsic clearance in human liver microsomes at 1 uM by LC/MS analysis; type: ADME, Microsome
Procedure, shortened: (§1)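 Compound incubated with human or rat liver microsomes; reaction quenched with acetonitrile, centrifuged, and remaining drug in supernatant measured by LC/MS to estimate T1/2, from which intrinsic clearance was derived.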

[2] = test system: Liver microsomes; experiment: Intrinsic clearance in rat liver microsomes at 1 uM by LC/MS analysis; type: ADME, Microsome; procedure, shortened: as §1
[3] = test system: Brain; experiment: Drug uptake in Sprague-Dawley rat brain at 10 mg/kg, po by LC-MS/MS analysis; type: ADME, organism-based; set-up: dose 10 mg/kg, route oral; settings: in vivo, read-out: Drug uptake
Procedure, shortened: (§2)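 Male Sprague-Dawley rats (300–350 g), femoral artery cannulated; single 10 mg/kg oral dose in an appropriate vehicle, N = 3. Blood taken predose, 1, 2 and 4 h; brains then collected and stored at -80 °C. Equal portions of plasma or homogenized brain from the three rats pooled per time point, protein precipitated, quantified by LC/MS/MS.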

[4] = test system: MDR; experiment: Apparent permeability from apical to basolateral side in MDCK cells expressing MDR; type: ADME, cell-based, Canis lupus familiaris; settings: dog, MDCK-MDR1
Procedure, shortened: (§3)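 Bidirectional permeability (A–B and B–A) across a Pgp-overexpressing mdr-MDCK cell monolayer; efflux ratio derived from the two Papp values, given in 10^-6 cm/s.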

[5] = test system: MDR; experiment: Apparent permeability from basolateral to apical side in MDCK cells expressing MDR; type: ADME, cell-based, Canis lupus familiaris; settings: dog, MDCK-MDR1; procedure, shortened: as §3
[6] = test system: MDR; experiment: Efflux ratio of permeability from basolateral to apical side over apical to basolateral side in MDCK cells expressing MDR; type: ADME, cell-based, Canis lupus familiaris; settings: dog, MDCK-MDR1
Procedure, shortened: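 Bidirectional permeability measured across a Pgp-overexpressing mdr-MDCK cell monolayer, apical-to-basolateral and basolateral-to-apical. Apparent permeability (Papp, 10^-6 cm/s) was determined in each direction, and the efflux ratio was taken as Papp B–A over Papp A–B.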

[7] = Drug uptake in Sprague-Dawley rat brain at 10 mg/kg, po after 1 hr by LC-MS/MS analysis; type: ADME, organism-based; set-up: dose 10 mg/kg, route oral; settings: read-out: Drug uptake; procedure, shortened: as §2
[8] = Lipophilicity, log D of the compound at pH 7.4; type: physicochemical; settings: buffer
[9] = Protein binding in human; type: ADME, organism-based; settings: plasma, read-out: PB (converted)
[10] = target: T1, Cytochrome P450 1A2 (Homo sapiens, UniProt P05177); experiment: Inhibition of CYP1A2; type: ADME
T1 sequence (P05177 whole entry): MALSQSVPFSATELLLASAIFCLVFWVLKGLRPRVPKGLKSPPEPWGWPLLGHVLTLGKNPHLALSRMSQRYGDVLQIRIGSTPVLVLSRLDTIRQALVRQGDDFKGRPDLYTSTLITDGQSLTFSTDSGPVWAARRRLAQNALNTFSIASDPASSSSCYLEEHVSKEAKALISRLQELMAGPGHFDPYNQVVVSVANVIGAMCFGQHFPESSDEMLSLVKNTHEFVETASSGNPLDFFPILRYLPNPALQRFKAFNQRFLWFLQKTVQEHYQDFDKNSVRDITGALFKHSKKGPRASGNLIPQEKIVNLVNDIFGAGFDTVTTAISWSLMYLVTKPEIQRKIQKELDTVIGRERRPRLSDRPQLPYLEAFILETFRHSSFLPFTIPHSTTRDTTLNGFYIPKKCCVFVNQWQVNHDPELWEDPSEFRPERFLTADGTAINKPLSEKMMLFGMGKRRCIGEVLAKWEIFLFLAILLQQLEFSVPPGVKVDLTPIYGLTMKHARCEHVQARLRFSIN

[11] = target: Cytochrome P450 2C19 (Homo sapiens, UniProt P33261); experiment: Inhibition of CYP2C19; type: ADME
Sequence of Cytochrome P450 2C19 (P33261 whole entry): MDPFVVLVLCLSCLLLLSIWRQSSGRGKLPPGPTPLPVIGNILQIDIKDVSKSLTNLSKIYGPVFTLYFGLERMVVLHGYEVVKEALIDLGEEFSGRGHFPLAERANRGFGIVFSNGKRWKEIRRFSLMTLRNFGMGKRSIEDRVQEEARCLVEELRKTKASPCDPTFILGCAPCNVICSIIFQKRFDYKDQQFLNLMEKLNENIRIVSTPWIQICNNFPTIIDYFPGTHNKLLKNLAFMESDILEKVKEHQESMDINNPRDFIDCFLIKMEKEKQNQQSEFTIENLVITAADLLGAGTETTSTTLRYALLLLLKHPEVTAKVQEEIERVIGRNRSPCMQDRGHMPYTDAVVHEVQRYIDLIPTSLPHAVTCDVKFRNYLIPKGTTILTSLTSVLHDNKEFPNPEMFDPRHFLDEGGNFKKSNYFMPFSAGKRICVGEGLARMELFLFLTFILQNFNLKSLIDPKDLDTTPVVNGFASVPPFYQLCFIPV

[12] = target: Cytochrome P450 2D6 (Homo sapiens, UniProt P10635); experiment: Inhibition of CYP2D6; type: ADME
Sequence of Cytochrome P450 2D6 (P10635 whole entry): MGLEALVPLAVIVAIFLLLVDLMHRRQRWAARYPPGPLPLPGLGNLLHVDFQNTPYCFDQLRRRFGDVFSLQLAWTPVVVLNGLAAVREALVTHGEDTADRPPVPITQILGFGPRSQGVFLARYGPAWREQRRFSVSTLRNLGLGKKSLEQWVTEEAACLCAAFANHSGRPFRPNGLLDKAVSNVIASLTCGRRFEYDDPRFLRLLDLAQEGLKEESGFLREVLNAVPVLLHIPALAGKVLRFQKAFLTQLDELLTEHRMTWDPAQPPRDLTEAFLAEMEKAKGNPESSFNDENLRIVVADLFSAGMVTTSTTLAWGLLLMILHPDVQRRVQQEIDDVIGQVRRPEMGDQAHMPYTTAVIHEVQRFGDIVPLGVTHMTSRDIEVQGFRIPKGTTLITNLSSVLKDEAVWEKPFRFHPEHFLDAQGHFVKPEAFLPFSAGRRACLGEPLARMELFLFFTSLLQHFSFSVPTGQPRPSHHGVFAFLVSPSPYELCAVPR

[13] = Absolute oral bioavailability in Sprague-Dawley rat at 2 mg/kg after 24 hrs wash out period by HPLC analysis; type: ADME, organism-based; settings: in vivo
Procedure, shortened: (§4)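 Male Sprague-Dawley rats (200–250 g), jugular and carotid artery cannulated; compound dissolved in 20% beta cyclodextrin, pH adjusted with methane sulfonic acid. Serial blood sampled at 12 time points over 24 h post dose by automated sampler; plasma from centrifugation analysed by HPLC; PK parameters by non-compartmental analysis of plasma concentration–time profile.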

[14] = Clearance in Sprague-Dawley rat plasma at 2 mg/kg, po and 1 mg/kg, iv after 24 hrs wash out period by HPLC analysis; type: ADME, organism-based; procedure, shortened: as §4
[15] = Tmax in Sprague-Dawley rat plasma at 2 mg/kg, po and 1 mg/kg, iv after 24 hrs wash out period by HPLC analysis; type: ADME, organism-based; procedure, shortened: as §4
[16] = Cmax in Sprague-Dawley rat plasma at 2 mg/kg, po and 1 mg/kg, iv after 24 hrs wash out period by HPLC analysis; type: ADME, organism-based; procedure, shortened: as §4
[17] = Volume of distribution at steady state in Sprague-Dawley rat plasma at 2 mg/kg, po and 1 mg/kg, iv after 24 hrs wash out period by HPLC analysis; type: ADME, organism-based; settings: read-out: Vdss; procedure, shortened: as §4
[18] = test system: Rattus norvegicus; experiment: Antiobesity activity in cPP-induced feeding in Sprague-Dawley rat model assessed as reduction in food intake at 0.1 to 10 mg/kg, po measured 1 hr post cpp challenge; type: functional, organism-based
Procedure, shortened: (§5)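 Rats pretreated orally at 0.1, 1 or 10 mg/kg (vehicle 20% cyclodextrin) 1 h before intracerebroventricular infusion of Y5-selective peptide agonist cPP, 0.6 nmol in normal saline; food intake recorded, n = 7–14 per group.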

[19] = test system: Rattus norvegicus; experiment: Antiobesity activity in po dosed cPP-induced feeding Sprague-Dawley rat model assessed as reduction in food intake measured 1 hr post cpp challenge; type: functional; procedure, shortened: as §5
[20] = Drug uptake in cPP-induced feeding Sprague-Dawley rat model brain at 0.1 mg/kg, po after 1 hr; type: ADME, organism-based; set-up: dose 0.1 mg/kg, route oral; settings: read-out: Drug uptake
Procedure, shortened: (§6)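 Satellite animals from the cPP feeding study dosed orally at 0.1, 1 or 10 mg/kg; plasma (ng/mL) and brain (ng/g) levels measured 1 h after dosing.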

[21] = Drug uptake in cPP-induced feeding Sprague-Dawley rat model brain at 10 mg/kg, po after 1 hr; type: ADME, organism-based; set-up: dose 10 mg/kg, route oral; settings: read-out: Drug uptake; procedure, shortened: as §6
[22] = Plasma concentration in cPP-induced feeding Sprague-Dawley rat model at 0.1 mg/kg, po after 1 hr; type: ADME, organism-based; set-up: dose 0.1 mg/kg, route oral; procedure, shortened: as §6
[23] = Plasma concentration in cPP-induced feeding Sprague-Dawley rat model at 1 mg/kg, po after 1 hr; type: ADME, organism-based; set-up: dose 1 mg/kg, route oral; procedure, shortened: as §6
[24] = Plasma concentration in cPP-induced feeding Sprague-Dawley rat model at 10 mg/kg, po after 1 hr; type: ADME, organism-based; set-up: dose 10 mg/kg, route oral; procedure, shortened: as §6

CC(C)S(=O)(=O)NC[C@H]1CC[C@H](NC(=O)CN2CCc3cc(Cl)ccc32)CC1
CLH [1]: 3.6 L/min
CLH [2]: 49 mL/min
concentration [3]: 304 nM
Papp A→B [4]: 2.31 ×10⁻⁶ cm/s
Papp B→A [5]: 60.1 ×10⁻⁶ cm/s
efflux ratio [6]: 26
concentration at 1 h [7]: 295 nM
logD [8]: 3
fraction unbound [9]: 0.009
IC50 [10]: > 40 µM
IC50 [11]: > 40 µM
IC50 [12]: > 40 µM
bioavailability [13]: 100%
clearance [14]: 25 mL/min/kg
Tmax [15]: 48 min
Cmax [16]: 700 ng/mL
Vd [17]: 1.9 L/kg
Activity [18]: Active
Activity [19]: Dose-dependent effect
minimal effective dose ([19]; read-out: MED): < 0.1 mg/kg
concentration at 1 h [20]: 11 ng/g
concentration at 1 h [21]: 151 ng/g
concentration at 1 h [22]: 76 ng/mL
concentration at 1 h [23]: 516 ng/mL
concentration at 1 h [24]: 1700 ng/mL
